This assay has as its target Amyloid-beta precursor protein (Homo sapiens, UniProt P05067). The assay can be described thus: Displacement of [125I]IMPY from beta-amyloid plaques in Alzheimer's disease patient brain homogenate. It counts as tissue-based. In outline:
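Test compound was added at 10^-5–10^-10 M, serially diluted in PBS containing 0.1% BSA. Nonspecific binding was defined with 600 nM unlabeled IMPY. Incubation was 37 °C for 2 h, followed by GF/B vacuum filtration, PBS washes and γ counting. Ki came from nonlinear regression.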

Amyloid-beta precursor protein, sequence (P05067 whole entry): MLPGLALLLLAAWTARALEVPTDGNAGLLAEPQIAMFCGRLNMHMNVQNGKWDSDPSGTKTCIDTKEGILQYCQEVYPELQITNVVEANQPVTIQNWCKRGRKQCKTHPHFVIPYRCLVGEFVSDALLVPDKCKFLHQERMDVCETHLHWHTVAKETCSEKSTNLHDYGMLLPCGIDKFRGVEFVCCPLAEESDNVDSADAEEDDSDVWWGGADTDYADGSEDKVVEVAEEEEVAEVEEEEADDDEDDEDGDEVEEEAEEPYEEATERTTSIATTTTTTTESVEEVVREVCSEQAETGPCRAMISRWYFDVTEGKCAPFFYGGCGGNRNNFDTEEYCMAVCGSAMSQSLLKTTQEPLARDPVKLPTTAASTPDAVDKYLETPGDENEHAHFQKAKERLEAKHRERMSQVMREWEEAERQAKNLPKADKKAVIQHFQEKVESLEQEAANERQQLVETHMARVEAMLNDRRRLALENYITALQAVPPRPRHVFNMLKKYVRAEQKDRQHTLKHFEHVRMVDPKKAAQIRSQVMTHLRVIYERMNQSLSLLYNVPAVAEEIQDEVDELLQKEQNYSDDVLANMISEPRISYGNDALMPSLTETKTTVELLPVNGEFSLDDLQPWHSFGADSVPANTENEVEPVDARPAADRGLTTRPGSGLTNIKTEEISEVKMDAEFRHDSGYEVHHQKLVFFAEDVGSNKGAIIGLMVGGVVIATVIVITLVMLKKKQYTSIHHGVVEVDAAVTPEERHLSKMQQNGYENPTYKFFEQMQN

In turn, `Nc1ccc2nc(-c3ccc(F)cc3)sc2c1` came in with a Ki of 10 nM. With `CNc1ccc2nc(-c3ccc(F)cc3)sc2c1`, the affinity corresponds to a Ki of 4.1 nM. Against the preceding compound, the Ki is about 2.4-fold lower.

The values above are taken from ChEMBL document CHEMBL1154674, “Synthesis and evaluation of three 18F-labeled aminophenylbenzothiazoles as amyloid imaging agents” (J Med Chem, 2009).
